Reference: ChEMBL document CHEMBL1687807, “Effect of N-1/c-8 ring fusion and C-7 ring structure on fluoroquinolone lethality” (2010)
Converted amounts (≈) assume the structure as drawn.

Assays:
Type in all cases: functional
Escherichia coli [1] = test: Bacteriostatic activity against Escherichia coli K-12 DM4100
Method in brief: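 MIC by broth dilution: E. coli K-12 DM4100 at 10^4 to 10^5 cells/ml in LB liquid medium with serial 2-fold dilutions of quinolone, incubated at 37°C. Drug stock dilutions made in sterile distilled water.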

Escherichia coli [2] = test: Bactericidal activity against Escherichia coli K-12 DM4100 after 2 hrs in presence of protein synthesis inhibitor chloramphenicol treated 10 mins before compound challenge
Method in brief: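 Midlog E. coli grown aerobically at 37°C in LB. Chloramphenicol added to 20 μg/ml 10 min before quinolone, then 2 h further incubation. Cells diluted in growth medium and plated on drug-free agar, then incubated overnight at 37°C for CFU counts. Percent survival is relative to CFU at quinolone addition.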

Escherichia coli [3] = test: Ratio of LD99 for Escherichia coli K-12 DM4100 to MIC for Escherichia coli K-12 DM4100
Method in brief: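 MIC: 10^4 to 10^5 cells/ml incubated at 37°C in LB broth with serial 2-fold quinolone dilutions. Lethality: midlog cultures grown aerobically at 37°C and exposed to quinolone for 2 h, then plated on drug-free agar overnight for CFU. Survival is expressed as percent of CFU at drug addition.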

| SMILES | MIC (Escherichia coli [1]) | LD99 (Escherichia coli [2]) | Ratio (Escherichia coli [3]) |
| --- | --- | --- | --- |
| CCC1CN(c2c(F)cc3c(=O)c(C(=O)O)cn4c3c2OC[C@@H]4C)CCN1 (stereo not given in full) | 0.25 µg/mL (≈ 0.666 µM) | 0.5 µg/mL | 2 |
| C[C@H]1COc2c(N3C[C@@H]4CCCN[C@@H]4C3)c(F)cc3c(=O)c(C(=O)O)cn1c23 | 0.125 µg/mL (≈ 0.323 µM) | 0.25 µg/mL | 2 |
| CCN1CCN(c2c(F)cc3c(=O)c(C(=O)O)cn(C4CC4)c3c2OC)CC1 | 0.1 µg/mL (≈ 0.257 µM) | 0.14 µg/mL | 1.4 |
| CN1CCN(c2c(F)cc3c(=O)c(C(=O)O)cn4c3c2SCC4)CC1 [RUFLOXACIN] | 1 µg/mL (≈ 2.75 µM) | 7 µg/mL | 7 |
| COc1c(N2CCN(C)CC2)c(F)cc2c(=O)c(C(=O)O)cn(C3CC3)c12 | 0.062 µg/mL (≈ 0.165 µM) | 0.2 µg/mL | 3.2 |
| COc1c(N2C[C@@H]3CCCN[C@@H]3C2)c(F)cc2c(=O)c(C(=O)O)cn(C3CC3)c12 [MOXIFLOXACIN] | 0.125 µg/mL (≈ 0.311 µM) | 0.5 µg/mL | 4 |
| CC1CN(c2c(F)cc3c(=O)c(C(=O)O)cn4c3c2OC[C@@H]4C)CCN1 (stereo not given in full) | 0.31 µg/mL (≈ 0.858 µM) | 0.74 µg/mL | 2.4 |
| COc1c(N2CCNCC2)c(F)cc2c(=O)c(C(=O)O)cn(C3CC3)c12 | 0.031 µg/mL (≈ 0.0858 µM) | 0.04 µg/mL | 1.3 |
| CCN1CCN(c2c(F)cc3c(=O)c(C(=O)O)cn4c3c2OC[C@@H]4C)CC1 | 0.75 µg/mL (≈ 2 µM) | 1.5 µg/mL | 2 |
| CCC1CN(c2c(F)cc3c(=O)c(C(=O)O)cn(C4CC4)c3c2OC)CCN1 (stereo not given) | 0.16 µg/mL (≈ 0.411 µM) | 0.8 µg/mL | 5 |
| C[C@H]1COc2c(N3CCN(C)CC3)c(F)cc3c(=O)c(C(=O)O)cn1c23.C[C@H]1COc2c(N3CCN(C)CC3)c(F)cc3c(=O)c(C(=O)O)cn1c23.O [LEVOFLOXACIN] | 0.2 µg/mL | 0.8 µg/mL | 4 |
| CN1CCN(c2c(F)cc3c(=O)c(C(=O)O)cn4c3c2OCN4C)CC1 [MARBOFLOXACIN] | 0.02 µg/mL (≈ 0.0552 µM) | 0.06 µg/mL | 3 |
| C[C@H]1COc2c(C3(N)CC3)c(F)cc3c(=O)c(C(=O)O)cn1c23 [PAZUFLOXACIN] | 0.02 µg/mL (≈ 0.0628 µM) | 0.08 µg/mL | 4 |
| C[C@H]1COc2c(N3CCNCC3)c(F)cc3c(=O)c(C(=O)O)cn1c23 [N-DESMETHYL LEVOFLOXACIN] | 1 µg/mL (≈ 2.88 µM) | 1.2 µg/mL | 1.2 |
| COc1c(N2CCNC(C)C2)c(F)cc2c(=O)c(C(=O)O)cn(C3CC3)c12 (stereo not given) [GATIFLOXACIN] | 0.04 µg/mL (≈ 0.107 µM) | 0.2 µg/mL | 5 |
